The test system of one data set is P388. Put plainly: (§1) Compound was evaluated in vivo for antitumor activity utilizing the murine P388 leukemia system in B6D2F1 male mice. It counts as functional, Mus musculus. In outline:
(§2)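 B6D2F1 male mice were inoculated ip on day 0 with 10⁶ P388 leukemia cells. Drug was given ip once daily on days 1–4, broadly following standard NCI protocols. Activity was read as percent increase in life span relative to untreated controls, reported at the highest nontoxic dose. The experiment was terminated on day 60.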

Data set [1] can be described thus: Time for esterases in unfractionated mouse serum to reduce the concentration due to thio ester deacylation. It counts as ADME. In a few lines:
(§3)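 Drug incubated at 37 °C in pH 7.0 carbonate buffer containing 1% unfractionated mouse serum, pooled from 10 animals and stored at -70 °C. Loss of parent compound followed by HPLC; T1/2 is time for the initial concentration to fall by 50% through thio ester deacylation.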

In a further data set the test system is Nucleic Acid. Put plainly: (§4) Compound was tested in vitro for ability to bind with double helical calf thymus DNA was determined spectrophotometrically at 480 nmby spectral shift method and the value expressed as the ratio A/Ao. It counts as nucleic-acid assay. The settings on record: Bos taurus. In a few lines:
(§5)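 Calf thymus double-helical DNA in pH 7.0 Tris buffer, drug/DNA molar ratio 0.1. Absorbance at 480 nm measured for drug alone (A₀) and after mixing with DNA (A), reported as A/A₀ (spectral shift method).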

In another data set the test system is CCRF-CEM. Nature of the data set: In vitro growth-inhibition assay utilizing CCRF-CEM cells, a lymphoblastic leukemic line of human origin. It counts as functional. The settings on record: read-out: ID50 (the source's name). In a few lines: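 Human CCRF-CEM lymphoblastic leukemia cells in continuous suspension culture, exposed continuously to drug for 48 h. ID₅₀ is the concentration giving 50% reduction in growth versus untreated control cultures.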

Data set [2] deals with Mus musculus. Described as §1. It counts as functional. In outline: as §2
The nature of data set [3]: Time for esterases in unfractionated mouse serum to reduce the concentration due to thio ester deacylation; 10 % hydrolysis at 60 mins. It counts as ADME. In a few lines:
as §3

The test system of data set [4] is Mus musculus. Nature of the data set: Compound was evaluated in vivo for antitumor activity utilizing the murine P388 leukemia system in B6D2F1 male mice; Curative. It counts as functional, organism-based. In outline:
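Murine P388 leukemia in B6D2F1 male mice; 10⁶ tumor cells inoculated ip on day 0; drug given ip once daily on days 1–4, largely per standard NCI protocols. Outcome is percent increase in life span versus untreated controls, at highest nontoxic dose; experiment ended day 60.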

Data set [5] in a line: T 1/2 value indicates the time required for the initial concentration of compound to be reduced by 50%,. It counts as ADME. In outline: as §3
Data set [6] is described as follows: as §4. In a few lines: as §5

In turn, `COc1cccc2c1C(=O)c1c(O)c3c(c(O)c1C2=O)C[C@@](O)(C(=O)CSC(=O)c1ccccc1)C[C@@H]3OC1CC(N)C(O)C(C)O1` (stereo partly specified) returned an Optimal dose in the data set on P388 of 10 mg/kg. For the same compound, in data set [1], the half-life (in general, how long it takes for the measured level to halve) came out at 8 min. Besides, the Ratio with Nucleic Acid is 0.65. Further, the IC50 in the data set with CCRF-CEM stood at 2300 nM. In addition, the increase in lifespan (ILS) (commonly how much longer treated animals lived than controls) in the data set on Mus musculus [2] stood at 140%.
As to `COc1cccc2c1C(=O)c1c(O)c3c(c(O)c1C2=O)C[C@@](O)(C(=O)CSC(=O)c1ccccc1)C[C@@H]3OC1CC(NC(=O)C(F)(F)F)C(O)C(C)O1` (stereo partly specified), in data set [3], the half-life is > 60 min. The Ratio in the data set on Nucleic Acid was 0.98. The IC50 with CCRF-CEM came out at 3800 nM.
Consider `CCCCC(=O)OCC(=O)[C@]1(O)Cc2c(O)c3c(c(O)c2[C@@H](OC2CC(NC(=O)C(F)(F)F)C(O)C(C)O2)C1)C(=O)c1c(OC)cccc1C3=O` (stereo partly specified), for which the increase in life span (ILS) result in the data set on Mus musculus [4] is reported as “Curative”. In addition, in the data set with P388, the Optimal dose turned out to be 50 mg/kg. In data set [1], this compound displayed a half-life of 10 min. Also, the Ratio with Nucleic Acid worked out at 0.6. In addition, in the data set with CCRF-CEM, the IC50 was determined as 240 nM.
Consider `CCC(=O)SCC(=O)[C@]1(O)Cc2c(O)c3c(c(O)c2[C@@H](OC2CC(N)C(O)C(C)O2)C1)C(=O)c1c(OC)cccc1C3=O` (stereo partly specified), for which the Optimal dose in the data set on P388 was found to be 20 mg/kg. Further, the half-life in data set [1] came out at 5 min. In addition, the Ratio with Nucleic Acid turned out to be 0.61. Further, the IC50 in the data set on CCRF-CEM was 720 nM. For the same compound, the ILS in the data set with Mus musculus [2] is on record as 80%.
As to `CCCCC(=O)SCC(=O)[C@]1(O)Cc2c(O)c3c(c(O)c2[C@@H](OC2CC(NC(=O)C(F)(F)F)C(O)C(C)O2)C1)C(=O)c1c(OC)cccc1C3=O` (stereo partly specified), the half-life in [1] was 22 min. Moreover, the IC50 in the data set with CCRF-CEM is > 5000 nM.
For `CCCC(=O)SCC(=O)[C@]1(O)Cc2c(O)c3c(c(O)c2[C@@H](OC2CC(NC(=O)C(F)(F)F)C(O)C(C)O2)C1)C(=O)c1c(OC)cccc1C3=O` (stereo partly specified), in that order: 42 min and > 5000 nM.
Compound `CCCCC(=O)SCC(=O)[C@]1(O)Cc2c(O)c3c(c(O)c2[C@@H](OC2CC(N)C(O)C(C)O2)C1)C(=O)c1c(OC)cccc1C3=O` (stereo partly specified) yielded an Optimal dose in the data set with P388 of 10 mg/kg. This compound also showed a half-life in data set [1] of 8 min. Moreover, the Ratio with Nucleic Acid turned out to be 0.65. In addition, the IC50 with CCRF-CEM was determined as 450 nM. In addition, the ILS with Mus musculus [2] was 130%.
As to `COc1cccc2c1C(=O)c1c(O)c3c(c(O)c1C2=O)C[C@@](O)(C(=O)CSC(C)=O)C[C@@H]3OC1CC(NC(=O)C(F)(F)F)C(O)C(C)O1` (stereo partly specified), the half-life in data set [1] was determined as 18 min. Further, in the data set with CCRF-CEM, the IC50 is > 5000 nM.
The compound `COc1cccc2c1C(=O)c1c(O)c3c(c(O)c1C2=O)C[C@@](O)(C(=O)CSC(C)=O)C[C@@H]3OC1CC(N)C(O)C(C)O1` (stereo partly specified) showed an Optimal dose with P388 of 25 mg/kg. The compound further came in with a half-life in data set [1] of 6 min. Also, in the data set with Nucleic Acid, the Ratio was 0.61. In addition, the IC50 in the data set on CCRF-CEM was 900 nM. In the data set with Mus musculus [2], this compound displayed an increase in lifespan (ILS) of 220%.
On to `CCCC(=O)SCC(=O)[C@]1(O)Cc2c(O)c3c(c(O)c2[C@@H](OC2CC(N)C(O)C(C)O2)C1)C(=O)c1c(OC)cccc1C3=O` (stereo partly specified), for which the Optimal dose in the data set on P388 turned out to be 10 mg/kg. In addition, the half-life in data set [1] stood at 10 min. Also, in the data set with Nucleic Acid, the Ratio was found to be 0.63. Moreover, the IC50 in the data set with CCRF-CEM was determined as 560 nM. This compound had an ILS with Mus musculus [2] of 90%.
Compound `COc1cccc2c1C(=O)c1c(O)c3c(c(O)c1C2=O)C[C@@](O)(C(=O)CO)C[C@@H]3O[C@H]1C[C@H](N)[C@H](O)[C@H](C)O1` [DOXORUBICIN] gave an Optimal dose in the data set on P388 of 3 mg/kg. Moreover, the Ratio in the data set on Nucleic Acid is 0.96. For the same compound, the IC50 in the data set with CCRF-CEM is 60 nM. The ILS with Mus musculus [2] worked out at 157%.
Compound `CCC(=O)SCC(=O)[C@]1(O)Cc2c(O)c3c(c(O)c2[C@@H](OC2CC(NC(=O)C(F)(F)F)C(O)C(C)O2)C1)C(=O)c1c(OC)cccc1C3=O` (stereo partly specified) registered a half-life in data set [5] of 80 min. In the data set with CCRF-CEM, the IC50 came out at 2800 nM. In addition, in data set [6], the Ratio was determined as 0.99.

For the origin of these results see ChEMBL document CHEMBL1123530, “Adriamycin analogues. Preparation and biological evaluation of some thio ester analogues of adriamycin and N-(trifluoroacetyl)adriamycin 14-valerate” (J Med Chem, 1986).
